# In the library only some 2.8% were active in any assay of this set; here they are far more common.
# PAFAH1B2 FP inh – PAFAH1B2 enzyme inhibitors, primary screen, biochemical, fluorescence polarization, human; recombinant PAFAH1B2, FP-rhodamine activity probe; AID 492953, 2010; inhibition, % at 3.39 µM; 1.2% of 340,000 active;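 active = inhibition above the mean of all tested compounds plus 3 SD, cut at about 24% in these data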
# Target sequence (P68402 whole entry, looked up): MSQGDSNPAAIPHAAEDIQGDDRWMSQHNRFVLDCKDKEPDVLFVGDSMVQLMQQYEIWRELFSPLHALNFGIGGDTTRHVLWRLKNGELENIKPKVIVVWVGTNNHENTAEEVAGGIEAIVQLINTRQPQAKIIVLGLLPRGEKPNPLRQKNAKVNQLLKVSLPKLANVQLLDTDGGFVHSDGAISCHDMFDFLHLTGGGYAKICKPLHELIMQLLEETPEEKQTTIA
# pPAFAH FP inh – pPAFAH enzyme inhibitors, primary screen, biochemical, fluorescence polarization, human | Platelet-activating factor acetylhydrolase (Homo sapiens), Q13093 | recombinant pPAFAH, FP-rhodamine probe fluorescence polarization | inhibition, % at 3.39 µM | 1.5% of 330,000 active | AID 463082, 2010;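 active = inhibition above the mean inhibition across the screen plus 3 SD, cut at about 25% in these data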;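 also: inhibitors block binding of the rhodamine activity-based probe so polarization drops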
# HTRA1 inhibitor – HTRA1 serine protease inhibitors, primary screen, biochemical, fluorescence polarization, HTS; AID 504803, 2011; recombinant HTRA1, FP-rhodamine activity-based probe; 0.5% of 340,000 active; inhibition, % at 5.96 µM; in the data active = inhibition above about 36%
# mABHD4 FP – ABHD4 inhibitors, primary screen, biochemical, fluorescence polarization, mouse. (Lyso)-N-acylphosphatidylethanolamine lipase (Mus musculus), Q8VD66. purified mABHD4, FP-Rh probe fluorescence polarization. inhibition, % at 8.92 µM. 0.54% of 370,000 active. AID 720543, 2013;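 active = inhibition exceeding the mean over every tested compound plus 3 SD, cut at about 30% in these data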
# Target sequence (Q8VD66 whole entry, looked up): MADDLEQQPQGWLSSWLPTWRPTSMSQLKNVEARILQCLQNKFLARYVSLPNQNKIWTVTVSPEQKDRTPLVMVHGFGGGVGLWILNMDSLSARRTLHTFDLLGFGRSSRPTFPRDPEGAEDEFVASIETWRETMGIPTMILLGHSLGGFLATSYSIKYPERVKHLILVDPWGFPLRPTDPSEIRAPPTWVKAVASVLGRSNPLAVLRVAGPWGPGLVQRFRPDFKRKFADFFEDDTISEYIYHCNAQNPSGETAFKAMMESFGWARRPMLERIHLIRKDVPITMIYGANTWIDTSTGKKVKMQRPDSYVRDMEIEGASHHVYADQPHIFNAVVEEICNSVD
#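 system = mouse ABHD4 enzyme, wild type | medium = HEPES pH 7.0, NaCl, Pluronic buffer | also added = FP-Rh probe | incubation = Enzyme–compound pre-incubation 45 min, then probe 60 min, both 25 °C | technique = fluorescence polarization, excitation 525 nm, emission 598 nm, BODIPY TMR filters | controls = S159A mutant high control, sample median low control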
# PAFAH2 inh – PAFAH2 enzyme inhibitors, primary screen, biochemical, fluorescence polarization, human | Platelet-activating factor acetylhydrolase 2, cytoplasmic (Homo sapiens), Q99487 | AID 492956, 2010 | 0.99% of 340,000 active | inhibition, % at 3.39 µM | recombinant PAFAH2, FP-rhodamine activity probe;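 active = inhibition above the mean over all tested compounds plus 3 SD, cut at about 30% in these data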;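 also: inhibitors block probe labeling of enzyme so polarization drops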
# PAFAH1B3 FP inh – PAFAH1B3 enzyme inhibitors, primary screen, biochemical, fluorescence polarization, human | inhibition, % at 3.39 µM | recombinant PAFAH1B3, FP-rhodamine probe | 0.28% of 340,000 active;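 active = inhibition above the screen-wide average of all tested compounds plus 3 SD, cut at about 25% in these data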
# pPAFAH FP conf – pPAFAH (PLA2G7) enzyme inhibitors, confirmation, biochemical, fluorescence polarization, human; shares compounds with pPAFAH FP inh; 72% of 2,300 active; recombinant pPAFAH, FP-Rh probe fluorescence polarization; inhibition, % at 3.39 µM;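 active = mean inhibition of the triplicate above the hit cutoff set for the earlier primary screen, cut at about 25% in these data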
# HTRA1 inh conf – HTRA1 protease inhibitors, retest, confirmation, biochemical, fluorescence polarization; recombinant HTRA1, FP-rhodamine activity-based probe; shares compounds with HTRA1 inhibitor; 66% of 1,600 active; inhibition, % at 5.96 µM;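 active = mean inhibition over three repeats above a set limit taken from the earlier primary screen, cut at about 37% in these data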;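 also: inhibitors block probe binding so polarization drops and inhibition rises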
# A number is an active result; . = inactive; / = no result given.
SMILES,PAFAH1B2 FP inh,pPAFAH FP inh,HTRA1 inhibitor,mABHD4 FP,PAFAH2 inh,PAFAH1B3 FP inh,pPAFAH FP conf,HTRA1 inh conf
CCOc1cc(CCNC(=O)c2cc3ccsc3n2C)ccc1OC,/,/,/,.,/,/,/,/
N#Cc1ccc(/C=C2\CC3(OC(=O)C4CCCC4)CCCN2C3)cc1 (configuration not stated),/,/,/,.,/,/,/,/
COc1ccc(-n2c(SCC(=O)Nc3ccc(S(=O)(=O)Nc4nccs4)cc3)nnc2-c2ccco2)cc1,/,/,/,.,/,/,/,/
O=C(O)C1Nc2c(Cl)cc(Cl)cc2C2C=CCC12 (configuration not stated),36,81,55,/,82,.,43,49
O=C(N/N=C/c1cc(Cl)c(O)c(Cl)c1)c1cc2c(ccc3ccccc32)o1,36,61,46,.,45,.,70,50
C/C(CC(=O)Nc1ccc2ccccc2c1)=N\NC(=O)c1ccc(O)c(O)c1,.,54,69,.,.,.,55,84
N#Cc1ccc(NC(=O)COC(=O)c2cccc(S(=O)(=O)N3CCCC3)c2)cc1,/,/,.,.,/,/,/,/
Cc1cc(NC(=O)CSCc2ccccc2)no1,.,.,.,.,.,.,/,/
CC(C)N=c1scc(-c2ccco2)n1/N=C/c1ccc(O)c(O)c1,.,64,67,36,.,.,69,58
C(=Nc1cccc2c(N=Cc3ccco3)cccc12)c1ccco1,.,45,39,/,.,.,.,.
COc1cccc(NS(=O)(=O)c2ccc3c(c2)C2C=CCC2C(c2ccc(C(=O)O)cc2)N3)c1 (configuration not stated),36,61,49,.,68,40,61,.
CCCCn1c(SCC(=O)c2ccc(O)c(O)c2)nc2ccsc2c1=O,.,42,59,/,.,.,88,61
O/C=c1\ccc2cccc3nc(C(F)(F)F)nc1c23,.,40,43,.,.,.,.,99
Cc1ccc(/C=C(\C#N)C(=O)NCC2CCCO2)o1 (configuration not stated),.,.,.,.,.,.,/,/
O=C(O)c1ccc2c(c1)[C@@H]1C=CC[C@@H]1[C@H](c1ccccn1)N2,33,64,47,70,49,61,.,.
Cc1ccccc1NC(=O)CSc1nnc(-c2ccco2)c(-c2ccco2)n1,.,45,43,/,.,.,.,.
COc1cccc(N=Nc2ccc3cccnc3c2O)c1,.,58,77,.,.,.,33,77
Cc1oc2c(c1C(=O)O)C(=O)c1ccccc1C2=O,.,.,.,.,.,.,/,/
CN(CCO)c1ccc2c(c1)Oc1ccccc1CN(Cc1cn(Cc3ccccc3C(F)(F)F)nn1)S2(=O)=O,/,/,/,.,/,/,/,/
CC(=O)NNc1nc2ccccc2s1,.,.,.,.,.,.,/,/
CCOC(=O)c1ccc(NC(=O)CSc2nnc(-c3cc(-c4ccccc4)n[nH]3)n2N)cc1,/,/,/,.,/,/,/,/
Cc1cc(C)c(S(=O)(=O)/N=C2\C=C(Nc3ccc(C(=O)O)cc3)C(=O)c3ccccc32)c(C)c1,26,42,60,71,36,60,40,52
COc1ccc(/C=N\NC(=O)c2cc(O)c(O)c(O)c2)cc1COc1ccc(C(=O)OCC(C)C)cc1,.,85,58,.,31,26,87,55
CCc1ccc(S(=O)(=O)/N=C2\C=C(Nc3ccc(O)cc3)C(=O)c3ccccc32)cc1,31,35,78,/,37,66,33,80
CCC[C@H]1[C@@H](NCc2ccccc2)CC[C@@]23CCCN2C(=O)CCC[C@@H]13,/,/,/,.,/,/,/,/
SMILES,PAFAH1B2 FP inh,pPAFAH FP inh,HTRA1 inhibitor,mABHD4 FP,PAFAH2 inh,PAFAH1B3 FP inh,pPAFAH FP conf,HTRA1 inh conf
Cc1cccc(OCC(=O)Nc2ccc(N3CCN(C(=O)c4ccccc4)CC3)cc2)c1C,.,.,.,.,.,.,/,/
O=[N+]([O-])c1ccccc1N/N=C/c1cccc(O)c1O,.,50,48,.,.,.,.,.
O=c1oc2ccccc2c2oc3cc(O)c(O)cc3c12,.,73,82,55,34,.,81,77
CCOC(=O)C1CCCN(C(=O)C2c3ccccc3Oc3ccccc32)C1 (configuration not stated),24,55,53,.,54,43,.,.
CCOC(=O)c1sc(NC(=O)Nc2ccccc2Cl)cc1C,.,.,.,.,.,.,/,/
O=C(O)C1Nc2c(Cl)cc(Cl)c(Cl)c2C2C=CCC12 (configuration not stated),.,41,42,.,55,.,33,38
Cc1nc2cc(-c3ccsc3-n3c(C)ccc3C)[nH]n2c(=O)c1Cl,.,55,38,.,84,.,47,.
Cc1ccccc1NC(=O)/C(C#N)=C\c1cccnc1,.,.,.,.,.,.,/,/
COc1ccc(OC)c(NC(=O)O[C@@H]2CC[C@@]34CCCN3C(=O)CCC[C@H]4C2)c1,/,/,/,.,/,/,/,/
O=C1Nc2ccccc2C1=Nc1cccc([N+](=O)[O-])c1,.,.,.,.,.,.,/,/
COc1ccc(C=NNc2ccc(S(=O)(=O)Nc3ccccc3C(=O)O)cc2[N+](=O)[O-])c(OC)c1,34,63,47,/,56,29,91,39
COC(=O)[C@]12C[C@H](CC(=O)N3CCCC3)C(=O)N(CCC3=CCCCC3)C1=C[C@H](C1CCCC1)O[C@@H]2C,/,/,/,.,/,/,/,/
O=[N+]([O-])c1ccc(N/N=C/c2cccc(O)c2O)c(S(=O)(=O)N2CCOCC2)c1,.,45,59,.,.,.,57,54
CS(=O)(=O)c1ccc(OC[C@@H](O)CN2CCC(C(O)(c3ccccc3)c3ccccc3)CC2)cc1,/,/,/,.,/,/,/,/
O=C(O)C1Nc2ccc(Br)cc2C2C=CCC12 (configuration not stated),47,70,75,/,79,40,61,69
O=C1c2ccccc2-c2onc3ccc(NCc4ccco4)c1c23,105,82,117,/,121,104,104,108
O=C(COC(=O)C12CC3CC(CC(C3)C1)C2)Nc1ccc2[nH]c(=O)[nH]c2c1,.,.,.,/,.,.,/,/
